Results reported in ChEMBL document CHEMBL2424590, “4-[18F]Fluoro-m-hydroxyphenethylguanidine: a radiopharmaceutical for quantifying regional cardiac sympathetic nerve density with positron emission tomography” (J Med Chem, 2013).

Columns and labels:
[1] = Drug uptake in rhesus macaque monkey cortex 5 to 6 mCi, iv after 90 mins by PET analysis; type: ADME, organism-based, Macaca mulatta; conditions: in vivo, 1.5 h
[2] = Drug uptake in Sprague-Dawley rat heart sympathetic neurons measured per gram wet mass of heart at 2 uCi/mL administered as infusion for 10 mins measured after 120 mins by gamma counting analysis; type: ADME, tissue-based; conditions: sympathetic neuron, 2 h
Procedure, shortened: (§1)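 Isolated working rat hearts perfused with 54 μM corticosterone in all perfusates to block uptake-2. Tracer infused at <10 nM total mass for 10 min to measure neuronal uptake rate (mL/min/g wet), then switched to normal perfusate to follow clearance over 2 h.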

[3] = tested on: Lung; assay: Biodistribution in Sprague-Dawley rat lung at 20 to 120 uCi, iv after 60 mins by gamma counting analysis; type: ADME, organism-based; conditions: in vivo, 1 h
Procedure, shortened: (§2)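 Sprague-Dawley rats (280–330 g), 2 male and 2 female per time point (5, 30, 60, 120 min), under light isoflurane, received a tail-vein bolus of 20–120 μCi tracer in 0.05–0.10 mL isotonic 60 mM sodium phosphate, pH 5.4. Tissues were weighed and gamma-counted. Decay-corrected dpm/g was normalized to injected dpm per kg body weight (%ID·kg/g).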

[4] = tested on: Nucleic Acid; assay: Ratio of drug level in heart to blood in rhesus macaque monkey at 5 to 6 mCi, iv after 90 mins by PET analysis; type: ADME, organism-based, Macaca mulatta; conditions: other tissue, 1.5 h
[5] = tested on: Liver; assay: Biodistribution in Sprague-Dawley rat liver at 20 to 120 uCi, iv after 30 mins by gamma counting analysis; type: ADME, organism-based; conditions: in vivo, 0.5 h; procedure, shortened: as §2
[6] = tested on: Pancreas; assay: Biodistribution in Sprague-Dawley rat pancreas at 20 to 120 uCi, iv after 30 mins by gamma counting analysis; type: ADME, organism-based; conditions: in vivo, 0.5 h; procedure, shortened: as §2
[7] = tested on: Heart; assay: Biodistribution in Sprague-Dawley rat heart at 20 to 120 uCi, iv after 120 mins by gamma counting analysis; type: ADME, organism-based; conditions: in vivo, 2 h; procedure, shortened: as §2
[8] = tested on: Blood; assay: Drug uptake in rhesus macaque monkey whole blood at 0.1 mCi after 10 to 85 mins by gamma counting analysis; type: ADME, tissue-based, Macaca mulatta
[9] = tested on: Heart; assay: Biodistribution in Sprague-Dawley rat heart at 20 to 120 uCi, iv after 60 mins by gamma counting analysis; type: ADME, organism-based; conditions: in vivo, 1 h; procedure, shortened: as §2
[10] = tested on: Ovary; assay: Biodistribution in Sprague-Dawley rat ovary at 20 to 120 uCi, iv after 5 mins by gamma counting analysis; type: ADME, organism-based, Female gonad; conditions: in vivo
Procedure, shortened: as §2, with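 “g)” for “g), 2 male and 2 female per time point (5, 30, 60, 120 min),”, “isoflurane” for “isoflurane,”, “Sampling was at 5, 30, 60 or 120 min. […]” for “Tissues”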

[11] = tested on: Pancreas; assay: Biodistribution in Sprague-Dawley rat pancreas at 20 to 120 uCi, iv after 120 mins by gamma counting analysis; type: ADME, organism-based; conditions: in vivo, 2 h; procedure, shortened: as §2
[12] = tested on: Ovary; assay: Biodistribution in Sprague-Dawley rat ovary at 20 to 120 uCi, iv after 120 mins by gamma counting analysis; type: ADME, organism-based, Female gonad; conditions: in vivo, 2 h
Procedure, shortened: as §2, with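 “g)” for “g), 2 male and 2 female per time point (5, 30, 60, 120 min),”, “isoflurane” for “isoflurane,”, “Sampling was at 5, 30, 60 or 120 min. […]” for “Tissues”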

[13] = tested on: Bone; assay: Biodistribution in Sprague-Dawley rat bone at 20 to 120 uCi, iv after 120 mins by gamma counting analysis; type: ADME, organism-based, Bone element; conditions: in vivo, 2 h; procedure, shortened: as §2
[14] = tested on: Bone; assay: Biodistribution in Sprague-Dawley rat bone at 20 to 120 uCi, iv after 60 mins by gamma counting analysis; type: ADME, organism-based, Bone element; conditions: in vivo, 1 h; procedure, shortened: as §2
[15] = tested on: Pancreas; assay: Biodistribution in Sprague-Dawley rat pancreas at 20 to 120 uCi, iv after 60 mins by gamma counting analysis; type: ADME, organism-based; conditions: in vivo, 1 h; procedure, shortened: as §2
[16] = tested on: Blood; assay: Biodistribution in Sprague-Dawley rat blood at 20 to 120 uCi, iv after 60 mins by gamma counting analysis; type: ADME, organism-based; conditions: in vivo, 1 h; procedure, shortened: as §2
[17] = tested on: Spleen; assay: Biodistribution in Sprague-Dawley rat spleen at 20 to 120 uCi, iv after 60 mins by gamma counting analysis; type: ADME, organism-based; conditions: in vivo, 1 h
Procedure, shortened: (§3)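 Male and female rats (2 per sex per time point, 280–330 g) under light isoflurane given tail-vein bolus of 20–120 μCi tracer in 0.05–0.10 mL isotonic 60 mM sodium phosphate, pH 5.4. Tissues sampled at 5, 30, 60 or 120 min, weighed and gamma-counted. Decay-corrected dpm per gram normalised to injected dpm and body weight, given as %ID·kg/g.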

[18] = tested on: Testes; assay: Biodistribution in Sprague-Dawley rat testes at 20 to 120 uCi, iv after 5 mins by gamma counting analysis; type: ADME, organism-based, Testis; conditions: in vivo; procedure, shortened: as §3
[19] = Drug uptake in rhesus macaque monkey myocardium at 0.1 mCi after 10 to 30 mins by gamma counting analysis; type: ADME, Macaca mulatta; conditions: in vivo
[20] = Half life in Sprague-Dawley rat heart sympathetic neurons at 2 uCi/mL administered as infusion by gamma counting analysis; type: ADME, tissue-based; conditions: sympathetic neuron; procedure, shortened: as §1
[21] = tested on: Rattus norvegicus; assay: Biodistribution in Sprague-Dawley rat eyeballs at 20 to 120 uCi, iv after 60 mins by gamma counting analysis; type: ADME, organism-based, Eyeball of camera-type eye; conditions: in vivo, 1 h; procedure, shortened: as §2

- Drug uptake [1]: Active
- Kup [2]: 0.77 mL/min
- Drug uptake [3]: 0.091 %IDKg/g
- Ratio [4]: 3
- Drug uptake [5]: 0.406 %IDKg/g
- Drug uptake [6]: 0.145 %IDKg/g
- Drug uptake [7]: 0.347 %IDKg/g
- SUV [8]: 3.6
- Drug uptake [9]: 0.526 %IDKg/g
- Drug uptake [10]: 0.194 %IDKg/g
- Drug uptake [11]: 0.121 %IDKg/g
- Drug uptake [12]: 0.129 %IDKg/g
- Drug uptake [13]: 0.016 % ID/g
- Drug uptake [14]: 0.027 % ID/g
- Drug uptake [15]: 0.172 %IDKg/g
- Drug uptake [16]: 0.016 % ID/g
- Drug uptake [17]: 0.253 %IDKg/g
- Drug uptake [18]: 0.018 %IDKg/g
- SUV [19]: 1.2
- t1/2 [20]: > 24 h
- Drug uptake [21]: 0.041 %IDKg/g
Compound: N=C(N)NCCc1ccc([18F])c(O)c1
